Results as given in ChEMBL document CHEMBL1134284, “The biological effects of structural variation at the meta position of the aromatic rings and at the end of the alkenyl chain in the alkenyldiarylmethane series of non-nucleoside reverse transcriptase inhibitors” (J Med Chem, 2001).

What was measured:
[1] = Antiviral activity against Ba-L monocyte tropic isolate strain in monocyte; format: functional; conditions: Homo sapiens
Procedure, shortened: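 Monocytes isolated from hepatitis- and HIV-seronegative donors by Ficoll-Hypaque gradient, cultured 6 days into macrophages, then infected with Ba-L. Medium RPMI 1640 with 10% FBS, 2 mM glutamine, penicillin/streptomycin. Replication read as p24 antigen by ELISA 6 days postinfection. […] Run in triplicate, with AZT as positive control.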

CCRF-CEM [2] = experiment: Antiviral activity against site directed 4X AZT resistant isolate HIV-1 L100I in CEM cells; format: functional, cell-based, Homo sapiens
Procedure, shortened: (§1)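 CEM-SS cells infected with low-cytopathicity site-directed RT-mutant NL4-3 clones (A98G, L74V, 4XAZT = D67N/K70R/T215Y/K219Q, 4XAZT/L100I). Replication was quantified by p24 ELISA rather than cytoprotection. […] Triplicate, variation of mean about 10%.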

CCRF-CEM [3] = experiment: Antiviral activity against site directed 4X AZT resistant isolate HIV-1 in CEM cells; format: functional, cell-based, Homo sapiens; conditions: Homo sapiens, CCRF-CEM
CCRF-CEM [4] = experiment: Antiviral activity against site directed resistant isolate HIV-1 K101E in CEM cells; format: functional, cell-based, Homo sapiens
CCRF-CEM [5] = experiment: Antiviral activity against site directed resistant isolate HIV-1 K103N in CEM cells; format: functional, cell-based, Homo sapiens
Procedure, shortened: (§2)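 CEM-SS cells in RPMI 1640 with 10% heat-inactivated FBS were infected with NL4-3 molecular clones carrying site-directed RT mutations. Cytoprotection from virus-induced syncytial killing was read by MTS/phenazine ethosulfate reduction (A490) 6 days after infection. […] Triplicate, variation of mean about 10%.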

CCRF-CEM [6] = experiment: Antiviral activity against site directed resistant isolate HIV-1 L100I in CEM cells; format: functional, cell-based, Homo sapiens; procedure, shortened: as §2
CCRF-CEM [7] = experiment: Antiviral activity against site directed resistant isolate HIV-1 L74V in CEM cells; format: functional, cell-based, Homo sapiens; procedure, shortened: as §1
CCRF-CEM [8] = experiment: Antiviral activity against site directed resistant isolate HIV-1 V106A in CEM cells; format: functional, cell-based, Homo sapiens; procedure, shortened: as §2
CCRF-CEM [9] = experiment: Antiviral activity against site directed resistant isolate HIV-1 Y181C in CEM cells; format: functional, cell-based, Homo sapiens; procedure, shortened: as §2
CCRF-CEM [10] = experiment: Antiviral activity against site directed resistant isolate HIV-1 Y188C in CEM cells; format: functional, cell-based, Homo sapiens; procedure, shortened: as §2
CCRF-CEM [11] = experiment: Antiviral activity against site directed wild-type enzyme isolate HIV-1 NL4-3WT in CEM cells; format: functional, cell-based; conditions: Homo sapiens
Procedure, shortened: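 Wild-type NL4-3 in CEM-SS cells, measured both by MTS cytoprotection 6 days after infection and by p24 ELISA. The IC50 is the mean of the two methods' values.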

[12] = test system: Human immunodeficiency virus type 1 (RF/HAT ISOLATE); experiment: Inhibitory concentration for cytopathicity of HIV-1RF in CEM-SS cells; format: functional, organism-based; conditions: Human immunodeficiency virus 1, RF
Procedure, shortened: (§3)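 CEM-SS cells kept in RPMI 1640 with 10% heat-inactivated FBS, 2 mM glutamine, penicillin/streptomycin. Microtiter assay with cytopathic HIV-1 RF, or mock infection for toxicity. Viability read by MTS/phenazine ethosulfate reduction (absorbance 490 nm) 6 days after infection. […] Triplicate.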

CEM-SS = experiment: Concentration required for cytotoxicity against mock infected CEM-SS cells; format: functional; conditions: Homo sapiens; procedure, shortened: as §3
[13] = (§4) Antiviral activity against ROJO virus strain in PBLs (peripheral blood lymphocytes); format: functional, cell-based; conditions: Homo sapiens
Procedure, shortened: (§5)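 PBMCs isolated from hepatitis- and HIV-seronegative donors by Ficoll-Hypaque gradient and stimulated 3 days with phytohemagglutinin/IL-2. Infected with pediatric low-passage clinical isolates or NIAID subtype isolates, in RPMI 1640 with 10% FBS, 2 mM glutamine, penicillin/streptomycin. Replication read as supernatant reverse transcriptase activity. […] Run in triplicate, with AZT as positive control.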

[14] = Antiviral activity against SLKA virus strain in PBLs (peripheral blood lymphocytes); format: functional, cell-based; conditions: Homo sapiens; procedure, shortened: as §5
[15] = Antiviral activity against TEKI virus strain in PBLs (peripheral blood lymphocytes); format: functional, cell-based; conditions: Homo sapiens; procedure, shortened: as §5
[16] = Antiviral activity against WEJO virus strain in PBLs (peripheral blood lymphocytes); format: functional, cell-based; conditions: Homo sapiens; procedure, shortened: as §5
[17] = Antiviral activity against multi drug resistant MDR 769 strain in PBLs (peripheral blood lymphocytes); format: functional, cell-based; conditions: Homo sapiens
Procedure, shortened: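 PBMC from hepatitis- and HIV-seronegative donors isolated by Ficoll-Hypaque gradient and stimulated 3 days with phytohemagglutinin/IL-2 before infection. Medium RPMI 1640 with 10% FBS, 2 mM glutamine, penicillin/streptomycin. Replication read as supernatant reverse transcriptase activity. […] Run in triplicate, SD within triplicate under 10%; AZT positive control.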

[18] = Antiviral activity against subtype isolate A strain in PBLs (peripheral blood lymphocytes); format: functional, cell-based; conditions: Homo sapiens; procedure, shortened: as §5
[19] = Antiviral activity against subtype isolate B strain in PBLs (peripheral blood lymphocytes); format: functional, cell-based, Homo sapiens; procedure, shortened: as §5
[20] = Antiviral activity against subtype isolate C strain in PBLs (peripheral blood lymphocytes); format: functional, cell-based; conditions: Homo sapiens; procedure, shortened: as §5
[21] = Antiviral activity against subtype isolate D strain in PBLs (peripheral blood lymphocytes); format: functional, cell-based; conditions: Homo sapiens; procedure, shortened: as §5
[22] = Antiviral activity against subtype isolate F strain in PBLs (peripheral blood lymphocytes); format: functional, cell-based, Homo sapiens; conditions: Homo sapiens; procedure, shortened: as §5
[23] = Antiviral activity against subtype isolate G strain in PBLs (peripheral blood lymphocytes); format: functional, cell-based; conditions: Homo sapiens; procedure, shortened: as §5
[24] = Antiviral activity against subtype isolate O strain in PBLs (peripheral blood lymphocytes); format: functional, cell-based, Homo sapiens; procedure, shortened: as §5
CCRF-CEM [25] = experiment: Antiviral activity against site directed resistant isolate HIV-1 V179D in CEM cells; format: functional, cell-based, Homo sapiens; procedure, shortened: as §2
CCRF-CEM [26] = experiment: Antiviral activity against site directed resistant isolates in HIV-1 A98G CEM cells; format: functional, cell-based, Homo sapiens; procedure, shortened: as §1
PBL = experiment: as §4; format: functional, cell-based; conditions: Homo sapiens; procedure, shortened: as §5
[27] = Antiviral activity against subtype isolate E strain in PBLs (peripheral blood lymphocytes); format: functional, cell-based; conditions: Homo sapiens
[28] = biological target: Human immunodeficiency virus type 1 reverse transcriptase (Human immunodeficiency virus 1, UniProt Q72547); experiment: Inhibitory activity against HIV-1 Reverse Transcriptase with rCdG as the template primer
Procedure, shortened: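 Cell-free assay with purified recombinant HIV-1 RT (p66/p51 dimer). Activity measured as [32P]GTP incorporation into the poly(rC)/oligo(dG) homopolymer template/primer. IC50 is reported as inhibition of enzyme activity.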

[29] = Ratio of CC50/EC50 was determined; conditions: read-out: TI
Procedure, shortened: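 HIV-1 RF–infected CEM-SS cells (RPMI 1640, 10% heat-inactivated FBS, 2 mM glutamine, penicillin/streptomycin), plus mock-infected CEM-SS in parallel. Cell killing and viability were read by MTS/phenazine ethosulfate reduction at 490 nm 6 days after infection. […] Index = CC50 ÷ EC50. Triplicate tests.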

SMILES	IC50 [1] [µM]	IC50 (CCRF-CEM [2]) [µM]	IC50 (CCRF-CEM [3]) [µM]	IC50 (CCRF-CEM [4]) [µM]	IC50 (CCRF-CEM [5]) [µM]	IC50 (CCRF-CEM [6]) [µM]	IC50 (CCRF-CEM [7]) [µM]	IC50 (CCRF-CEM [8]) [µM]	IC50 (CCRF-CEM [9]) [µM]	IC50 (CCRF-CEM [10]) [µM]	IC50 (CCRF-CEM [11]) [µM]	EC50 [12] [µM]	CC50 (CEM-SS) [µM]	IC50 [14] [µM]	IC50 [15] [µM]	IC50 [16] [µM]	IC50 [17] [µM]	IC50 [18] [µM]	IC50 [20] [µM]	IC50 [21] [µM]	also measured
COC(=O)CCCC=C(c1cc(Cl)c(OC)c(C(=O)OC)c1)c1cc(Cl)c(OC)c(C(=O)OC)c1	5.4	0.49	0.075	0.366	0.6	0.408	0.469	> 20	> 20	3.3	0.85	0.013	31.6	1.3	0.8	0.6	16.9	0.1	0.41	0.18	IC50 [13]: 0.75 µM; IC50 [19]: 12.7 µM; IC50 [22]: 1.3 µM; IC50 [23]: 0.6 µM; IC50 [24]: 12 µM; IC50 (CCRF-CEM [25]): 1.3 µM
CCOC(=O)CCCC=C(c1cc(Cl)c(OC)c(C(=O)OC)c1)c1cc(Cl)c(OC)c(C(=O)OC)c1	8.9	0.37	0.076	0.164	0.27	0.08	0.885	10.3	19.1	4.1	0.58	0.01	16	0.9	1	0.7	45.2	0.2	0.82	0.15	IC50 (CCRF-CEM [26]): 0.013 µM; IC50 (PBL): 0.39 µM; IC50 ([19]; Homo sapiens): 12.5 µM; IC50 [27]: 0.2 µM; IC50 [22]: 0.3 µM; IC50 [23]: 0.8 µM; IC50 ([24]; Homo sapiens): 30 µM; IC50 [28]: 0.233 µM; selectivity ratio [29]: 1600; IC50 (CCRF-CEM [25]): 2.3 µM
